Results on 19 molecules are retold here after ChEMBL document CHEMBL1153507, “Synthesis, DNA intercalation and 3D QSAR analysis of cis-2,4,5-trisubstituted-1,3-dithiolanes as a novel class of antitumor agents” (2009).

The subject of assay [1] is Calf thymus DNA. Put plainly: Binding affinity to calf thymus DNA by spectroscopy. Format: nucleic-acid assay. The note with it: Bos taurus. The gist of the method:
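UV-vis titration of calf thymus DNA (10 µM final) in PBS, pH 7.4. Compound from a 10 mM PBS stock was added in sequential aliquots to final 4–40 µM, and spectra were recorded after each addition. Compounds were transparent at 200–360 nm.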

Assay [2] has as its system Calf thymus DNA. Description: Binding affinity to calf thymus DNA assessed as hyperchromic effect by UV-vis spectrophotometry. The note with it: Bos taurus.
Assay [3] has as its system Calf thymus DNA. Description: Binding affinity to calf thymus DNA by circular diachromic assay. In kind it is nucleic-acid assay. The note with it: Bos taurus.
Assay [4] concerns CCRF S-180. Description: Antitumor activity against mouse S180 cells implanted in ICR mouse assessed as tumor weight at 44.64 umol/kg/day, ip administered for 7 consecutive days after 24 hrs of tumor implantation measured after 24 hrs post dose. Format: functional. In outline:
(§1)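 Male ICR mice aged 10–12 weeks, housed at 21 °C on a natural light cycle, carried S180 tumors. 24 h after implantation they were randomized into groups of 10. Daily ip dosing in 0.2 ml normal saline for 7 days: test agents 44.64 µmol/kg/day, cytarabine 89.28 µmol/kg/day, saline as negative control. Mice were killed 24 h after the last dose and tumors weighed. Inhibition = (control − treated)/control tumor weight. Mean ± SD.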

Assay [5] relates to CCRF S-180. Description: Antitumor activity against mouse S180 cells xenografted in ip dosed ICR mouse assessed as inhibition of tumor weight administered for 7 consecutive days after 24 of hrs tumor implantation measured after 24 hrs post dose. Format: functional, organism-based. In outline: as §1
Assay [6] has as its system CCRF S-180. Description: Antitumor activity against mouse S180 cells implanted in ICR mouse assessed as tumor weight at 89.28 umol/kg/day, ip administered for 7 consecutive days after 24 hrs of tumor implantation measured after 24 hrs post dose. In kind it is functional. The gist of the method: as §1

Calls of active or inactive are those of the source. The calls are words filed in the database; no cut-off is given here.

Turning to `CC(C)C[C@H](N)C(=O)OC[C@@H]1S[C@H](CC=O)S[C@@H]1COC(=O)[C@@H](N)CC(C)C`, the result in the assay with Calf thymus DNA [1], in the assay with Calf thymus DNA [2] and in the assay on Calf thymus DNA [3] was Active. For the same molecule, in the assay with CCRF S-180 [4], the Activity is reported as 1.296 g.
Turning to `NC(=O)C[C@H](N)C(=O)OC[C@@H]1S[C@H](CC=O)S[C@@H]1COC(=O)[C@@H](N)CC(N)=O`, the result in the assay on Calf thymus DNA [1], in the assay with Calf thymus DNA [2] and in the assay on Calf thymus DNA [3] was Active. Besides, the Activity in the assay with CCRF S-180 [4] was determined as 0.855 g.
As to `NCCCC[C@H](N)C(=O)OC[C@@H]1S[C@H](CC=O)S[C@@H]1COC(=O)[C@@H](N)CCCCN`, the outcome in the assay with Calf thymus DNA [1], in the assay on Calf thymus DNA [2] and in the assay on Calf thymus DNA [3] was Active. Also, the Activity in the assay on CCRF S-180 [4] is 0.989 g.
Regarding `N=C(N)NCCC[C@H](N)C(=O)OC[C@@H]1S[C@H](CC=O)S[C@@H]1COC(=O)[C@@H](N)CCCNC(=N)N`, the result in the assay on Calf thymus DNA [1], in the assay with Calf thymus DNA [2] and in the assay on Calf thymus DNA [3] was Active. The Activity in the assay with CCRF S-180 [4] stood at 0.778 g.
Turning to `NCC(=O)OC[C@@H]1S[C@H](CC=O)S[C@@H]1COC(=O)CN`, in the assay with CCRF S-180 [5], the inhibition result was “Dose-dependent effect”. In addition, the outcome with Calf thymus DNA [1], with Calf thymus DNA [2] and in the assay on Calf thymus DNA [3] was Active. Also, the Activity in the assay with CCRF S-180 [4] turned out to be 0.723 g.
Turning to `N[C@@H](CCC(=O)O)C(=O)OC[C@@H]1S[C@H](CC=O)S[C@@H]1COC(=O)[C@@H](N)CCC(=O)O`, the outcome in the assay on Calf thymus DNA [1], in the assay with Calf thymus DNA [2] and in the assay on Calf thymus DNA [3] was Active. Moreover, in the assay on CCRF S-180 [4], the Activity is 1.051 g.
As for `O=CC[C@H]1S[C@@H](COC(=O)[C@@H]2CCCN2)[C@@H](COC(=O)[C@@H]2CCCN2)S1`, the outcome in the assay with Calf thymus DNA [1], in the assay on Calf thymus DNA [2] and in the assay with Calf thymus DNA [3] was Active. Besides, the Activity in the assay with CCRF S-180 [4] is 1.446 g.
`CC(C)[C@H](N)C(=O)OC[C@@H]1S[C@H](CC=O)S[C@@H]1COC(=O)[C@@H](N)C(C)C` (mixture of isomers): the result with Calf thymus DNA [1], in the assay on Calf thymus DNA [2] and with Calf thymus DNA [3] was Active. Also, the Activity in the assay on CCRF S-180 [4] turned out to be 1.114 g.
As to `NC(=O)CC[C@H](N)C(=O)OC[C@@H]1S[C@H](CC=O)S[C@@H]1COC(=O)[C@@H](N)CCC(N)=O`, the result with Calf thymus DNA [1], in the assay on Calf thymus DNA [2] and in the assay on Calf thymus DNA [3] was Active. Besides, the Activity in the assay with CCRF S-180 [4] is on record as 1.061 g.
For the molecule `C[C@@H](O)[C@H](N)C(=O)OC[C@@H]1S[C@H](CC=O)S[C@@H]1COC(=O)[C@@H](N)[C@@H](C)O`, the outcome in the assay with Calf thymus DNA [1], in the assay on Calf thymus DNA [2] and in the assay on Calf thymus DNA [3] was Active. Also, the Activity with CCRF S-180 [4] was found to be 1.087 g.
Take `CC[C@H](C)[C@H](N)C(=O)OC[C@@H]1S[C@H](CC=O)S[C@@H]1COC(=O)[C@@H](N)[C@@H](C)CC`: the result in the assay on Calf thymus DNA [1], in the assay on Calf thymus DNA [2] and with Calf thymus DNA [3] was Active. In addition, the Activity in the assay on CCRF S-180 [4] is 1.064 g.
Regarding `N[C@@H](Cc1c[nH]cn1)C(=O)OC[C@@H]1S[C@H](CC=O)S[C@@H]1COC(=O)[C@@H](N)Cc1c[nH]cn1`, the outcome in the assay with Calf thymus DNA [1], in the assay on Calf thymus DNA [2] and with Calf thymus DNA [3] was Active. The Activity with CCRF S-180 [4] stood at 1.076 g.
For `N[C@@H](Cc1ccc(O)cc1)C(=O)OC[C@@H]1S[C@H](CC=O)S[C@@H]1COC(=O)[C@@H](N)Cc1ccc(O)cc1`, the inhibition result in the assay on CCRF S-180 [5] is “Dose-dependent effect”. Moreover, the outcome with Calf thymus DNA [1], in the assay on Calf thymus DNA [2] and with Calf thymus DNA [3] was Active. In the assay with CCRF S-180 [4], the Activity is 0.529 g.
`Nc1ccn([C@@H]2O[C@H](CO)[C@@H](O)[C@@H]2O)c(=O)n1` [CYTARABINE]: the Activity in the assay with CCRF S-180 [6] turned out to be 0.582 g.
Take `CSCC[C@H](N)C(=O)OC[C@@H]1S[C@H](CC=O)S[C@@H]1COC(=O)[C@@H](N)CCSC`: the outcome with Calf thymus DNA [1], with Calf thymus DNA [2] and with Calf thymus DNA [3] was Active. Besides, the Activity in the assay on CCRF S-180 [4] is listed as 1.139 g.
For `N[C@@H](CO)C(=O)OC[C@@H]1S[C@H](CC=O)S[C@@H]1COC(=O)[C@@H](N)CO`, the outcome in the assay with Calf thymus DNA [1], in the assay on Calf thymus DNA [2] and in the assay on Calf thymus DNA [3] was Active. In the assay with CCRF S-180 [4], the Activity is given as 1.493 g.
Regarding `N[C@@H](Cc1ccccc1)C(=O)OC[C@@H]1S[C@H](CC=O)S[C@@H]1COC(=O)[C@@H](N)Cc1ccccc1`, the inhibition entry in the assay on CCRF S-180 [5] is “Dose-dependent effect”. Besides, the outcome in the assay with Calf thymus DNA [1], in the assay with Calf thymus DNA [2] and with Calf thymus DNA [3] was Active. In the assay with CCRF S-180 [4], the Activity was found to be 0.693 g.
As to `N[C@@H](Cc1c[nH]c2ccccc12)C(=O)OC[C@@H]1S[C@H](CC=O)S[C@@H]1COC(=O)[C@@H](N)Cc1c[nH]c2ccccc12`, the outcome in the assay on Calf thymus DNA [1], in the assay on Calf thymus DNA [2] and in the assay on Calf thymus DNA [3] was Active. Besides, in the assay with CCRF S-180 [4], the Activity was found to be 0.954 g.
For the molecule `C[C@H](N)C(=O)OC[C@@H]1S[C@H](CC=O)S[C@@H]1COC(=O)[C@H](C)N`, the result in the assay on Calf thymus DNA [1], in the assay with Calf thymus DNA [2] and with Calf thymus DNA [3] was Active. Further, in the assay on CCRF S-180 [4], the Activity was 1.213 g.
